KLK5 inh: inhibitors of human kallikrein 5; recombinant hK5, fluorogenic AMC substrate cleavage; inhibition, % at 5 µM; 210,000 compounds, 0.59% hits;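 active = inhibition of 40% or more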
PERK inh: blocks human PERK kinase | Q9NZJ5 | CHO PERK-DD fusion, SEAP luminescence translation reporter | inhibition, % at 5.6 µM | 220,000 compounds, 0.17% hits | AID 1416;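 active = inhibition above the mean inhibition of all tested compounds plus 3 SD, set separately per screening campaign, cut at about 2.9% in these data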;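 note: PERK kinase domain activated by AP20187 dimerizer at 100 nM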
FXIIa inh: factor XIIa (human) inhibition; purified FXIIa, Boc-QGR-AMC fluorogenic substrate, 2 h; 220,000 compounds, 0.3% hits; inhibition, % at 5 µM; P00748; AID 800; in the data active = inhibition above about 40%
Target sequence (P00748 20-372 limits assumed): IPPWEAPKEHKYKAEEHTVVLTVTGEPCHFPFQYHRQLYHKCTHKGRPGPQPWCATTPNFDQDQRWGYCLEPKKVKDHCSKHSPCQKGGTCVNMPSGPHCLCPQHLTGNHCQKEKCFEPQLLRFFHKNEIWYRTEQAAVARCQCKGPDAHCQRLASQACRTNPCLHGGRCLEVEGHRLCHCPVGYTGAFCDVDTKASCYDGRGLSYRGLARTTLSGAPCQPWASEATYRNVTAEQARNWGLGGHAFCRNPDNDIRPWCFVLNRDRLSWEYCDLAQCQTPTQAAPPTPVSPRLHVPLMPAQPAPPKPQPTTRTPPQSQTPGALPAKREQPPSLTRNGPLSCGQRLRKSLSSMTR
Target sequence (P00748 373-615 limits assumed): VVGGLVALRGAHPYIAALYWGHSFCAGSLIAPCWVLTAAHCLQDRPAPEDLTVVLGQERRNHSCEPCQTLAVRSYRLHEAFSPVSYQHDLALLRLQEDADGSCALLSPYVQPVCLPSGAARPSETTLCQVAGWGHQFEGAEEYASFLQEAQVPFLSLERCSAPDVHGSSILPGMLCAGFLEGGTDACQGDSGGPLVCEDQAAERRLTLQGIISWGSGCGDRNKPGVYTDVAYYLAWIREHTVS
Thrombin inh: blocks human thrombin protease activity; 220,000 compounds, 0.26% hits; P00734; AID 1046; alpha-thrombin, Boc-VPR-AMC fluorogenic substrate cleavage; inhibition, % at 5 µM;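 active = inhibition at or above 40%; inactive = inhibition below 40%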
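Material: human alpha-thrombin protein. Incubation: reaction at ambient temperature. Technique: fluorescence of released AMC, ex 355 nm, em 460 nm. Control set: no-compound enzyme wells and no-enzyme blanks. Also added: Boc-VPR-AMC substrate, 15 µM final. Buffer or medium: pH 7.5 Tris (50 mM) with NaCl 150 mM, Tween 20 0.05%.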
FXIa inh 1536: blocks human coagulation factor XIa protease activity; P03951; purified FXIa, Boc-Glu-Ala-Arg-AMC fluorogenic substrate; inhibition, % at 5 µM; 220,000 compounds, 0.14% hits;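 active = inhibition of at least 40%; inactive = inhibition below 40%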;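 note: fluorescence of freed AMC excited at 355 nm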
Furin inhibitor: blocks human furin protease activity; inhibition, % at 20 µM or 30 µM; AID 463115; purified furin, fluorogenic substrate cleavage; P09958; 220,000 compounds, 0.061% hits; in the data active = inhibition above about 25%
A number is an active result; 0 = inactive; - = no result shown. Most compounds without a hit are left out; they make up all but 1.2% or so of the library.

SMILES	KLK5 inh	PERK inh	FXIIa inh	Thrombin inh	FXIa inh 1536	Furin inhibitor
CCOC(=O)CCNC(=O)N1CCCC(CNS(=O)(=O)c2cccs2)C1 (stereo not given)	0	0	0	41.0	0	0
COc1cccc(NC(C(=O)Nc2cccc(C(C)=O)c2)c2ccccc2)c1 (stereo not given)	0	0	54.0	0	0	0
O=C(NCc1ccccn1)c1cn(-c2ccccc2)nc1-c1ccc(Cl)cc1	0	0	0	58	0	0
COc1ccc(S(=O)(=O)N2CCOCC2)cc1NC(=O)COC(=O)c1ccc(C)s1	0	0	0	73.4	0	0
Cc1ccc2cc(C(c3nnnn3CC3CCCO3)N3CCc4ccccc4C3)c(=O)[nH]c2c1 (stereo not given)	0	0	0	0	0	0
CCC(=O)n1nc(-c2ccccc2)nc1SCC(=O)Nc1ccc(C)cc1	0	0	0	52	0	0
CCSc1nc2cc(OC)c(OC)cc2c(=O)n1CC	66	0	0	0	0	0
CC(=O)N1CCC(N(CCN2CCOCC2)C(=S)Nc2cccc(C)c2)CC1	0	0	0	0	0	0
COc1cc(/C=N/n2cnnc2)ccc1OC(=O)c1cccnc1	0	0	42	0	0	0
CCOc1ccc(C2C(C(=O)O)CCC(=O)N2C2CCCCC2)cc1 (stereo not given)	0	0	0	0	0	0
Cc1nc2ccccc2c(=O)n1/N=C/c1ccccn1	0	3.0	0	0	0	0
CC(=O)c1ccc(N2CCN(C(=O)CCCn3c(=S)[nH]c4cc5c(cc4c3=O)OCO5)CC2)cc1	0	0	0	0	0	0
COC(=O)c1cc(NC(=O)c2ccoc2C)cc(C(=O)OC)c1	40.5	0	0	0	0	0
CS(=O)(=O)N(CC(=O)Nc1ccc2c(c1)OCCO2)Cc1ccc(Cl)cc1	48	0	0	0	0	0
O=C(CSc1nc(-c2ccccc2)nn1C(=O)c1ccccc1)Nc1cccc([N+](=O)[O-])c1	0	0	0	57	0	0
NC(=O)C1(N2CCCCC2)CCN(C(=S)Nc2ccc(S(N)(=O)=O)cc2)CC1	0	0	0	0	0	0
CCn1cc(C(=O)NCc2ccco2)c(=O)c2cc(S(=O)(=O)N3CCCC3)ccc21	0	0	0	83.1	0	0
Cn1c(C(=O)N2CCN(c3ncccn3)CC2)cc2c(=O)n(C)c3ccccc3c21	46	0	0	0	0	0
CCOc1ccc(Cn2ccnc2)cc1[N+](=O)[O-]	115	0	0	0	0	0
CC1CCC2(CC1)NC(=S)N(C(C)(C)C)N2 (stereo not given)	42	0	0	0	0	0
Cc1ccc(Cc2ccc(C(=O)NNC(N)=S)o2)cc1	0	0	0	0	0	0
CCc1ccccc1NC(=O)CSc1nc(-c2ccccc2)nn1C(=O)c1cccc([N+](=O)[O-])c1	0	0	0	0	0	0
CC(O)c1nc2ccccc2n1CC(=O)N1CCN(c2ccccc2)CC1 (stereo not given)	0	0	0	0	0	0
Cc1c(Cl)cccc1Nc1nc(N)nc(CN2CCc3ccccc3C2)n1	0	0	43	0	0	0
Cc1cc(OCC(=O)Nc2ccc(CN3CCCCC3)cc2)ccc1Cl	42	0	0	0	0	0
SMILES	KLK5 inh	PERK inh	FXIIa inh	Thrombin inh	FXIa inh 1536	Furin inhibitor
COC(=O)c1cc(N2C(=O)C3C(C2=O)C2(C)C=CC3(C)O2)ccc1Cl (stereo not given)	44	0	0	104	0	0
Cc1noc(C)c1COc1ccc(C(=O)Nc2ccccc2)cc1	0	0	0	0	0	0
CN(c1ccccc1)S(=O)(=O)c1ccc(NC(=S)NC(=O)c2ccccc2)cc1	0	0	95.2	0	0	0
COc1ccc2ccccc2c1/C=N/NC(=O)c1sc(N)c(C#N)c1C	63.5	0	0	0	0	0
COc1ccc(NC(=O)N2CCCC(CNS(=O)(=O)c3cccs3)C2)c(C)c1 (stereo not given)	0	0	0	0	0	0
NCCCCCC(=O)Nc1ccncc1	0	0	0	0	0	0
COc1ccc(Br)cc1S(=O)(=O)Nc1ncccc1C	0	0	0	0	0	0
COC(=O)C(C)Sc1nnc(Cc2cc(=O)[nH]c(=O)[nH]2)n1-c1ccc(Cl)cc1 (stereo not given)	0	0	42.6	0	0	0
COC(=O)C1=C(C)N(C2CCCCC2)C(=O)/C1=C\c1cccs1	0	0	0	0	0	0
Cc1ccc(N=CC2=C(O)CC(C)(C)CC2=O)nc1	0	0	0	0	0	0
O=C(NCc1ccccn1)c1ccc(-c2ccccc2)cc1	0	0	0	0	0	0
COC(=O)c1ccccc1NC(=O)Nc1cc(C)cc(C)n1	0	0	0	0	0	0
COc1cc([N+](=O)[O-])ccc1NC(=O)NCc1ccco1	-	0	0	0	0	0
COc1cc(C2C3C(=O)N(Cc4ccccc4)C(=O)C3ON2c2ccccc2)cc(OC)c1OC (stereo not given)	0	0	0	0	0	0
N/C(=N\OC(=O)c1cc(Br)ccc1Cl)c1ccccn1	0	0	0	0	0	0
CSc1ccc(N=Nc2c(C)[nH]n(C)c2=O)cc1	0	0	0	0	0	26
CCc1ccc(CN(C)CC(=O)Nc2ccc3c(c2)CCC3)cc1	0	0	0	0	0	0
O=C(CCC1CCCN(c2ncccn2)C1)NCc1ccc(F)c(F)c1 (stereo not given)	0	0	0	0	0	0
CCN(CC)S(=O)(=O)c1ccc2c(c1)c(=O)c(C(=O)NCCCN(C)c1ccccc1)cn2C	0	0	0	0	0	0
COc1ccc(/C=C(\C#N)c2n[nH]c(Cn3cncn3)n2)cc1	0	0	48.0	0	0	0
CCC(C)(C(=O)NC1CCCCC1)N(Cc1ccco1)C(=O)c1ccccn1 (stereo not given)	0	0	54.1	0	0	0
Cc1cccc(NC(=O)c2cnc3sccn3c2=O)c1	0	0	0	0	0	0
O=C1/C(=N/n2cnnc2)c2ccccc2N1Cc1ccccc1	0	0	0	0	0	0
CCNC(=O)C1CCCN1S(=O)(=O)c1ccc(OC)cc1 (stereo not given)	0	0	0	0	0	0
Cc1[nH][nH]c(=O)c1C(c1cc([N+](=O)[O-])ccc1O)c1c(C)[nH][nH]c1=O	57.3	0	0	0	0	0
SMILES	KLK5 inh	PERK inh	FXIIa inh	Thrombin inh	FXIa inh 1536	Furin inhibitor
C=CCn1cnc2c(nnn2Cc2ccc(F)cc2)c1=O	0	0	0	0	0	0
O=C(NCc1ccco1)c1ccc(C(=O)NCc2ccco2)s1	0	0	0	0	0	0
CN1CCN(C(=O)c2ccc3c(=O)n4c(nc3c2)CCCCC4)CC1	42	0	0	0	0	0
COC(=O)c1ccccc1NC(=O)Nc1cc(C)ccn1	0	0	41.4	0	0	0
CCOc1ccc(N(C(C)=O)c2nc(C)cc(C)c2C#N)cc1	51.5	0	0	0	0	0
Cc1noc(C)c1COc1ccc(C(=O)NCc2ccccn2)cc1	41	0	0	0	0	0
CCCN1C=CC(=C/C=C(\C#N)C(=O)OCC)C=C1	0	0	0	0	0	0
Cc1ccc(NC(=O)CN(c2cc(C)cc(C)c2)S(=O)(=O)c2c(C)noc2C)nc1	40.4	0	0	0	0	0

Compound activity from PubChem BioAssay.
